ASAP1 inh: blocks human ASAP1-stimulated Arf1 GTP hydrolysis; Q9ULH1; GDP FP detection; inhibition, % at 16.5 µM; hit rate 0.19% among 360,000; AID 624377; in the data active = inhibition above about 25%;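 note: 0% = vehicle with enzyme and substrate and 100% = no enzyme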
Target sequence (Q9ULH1 325-724 limits assumed): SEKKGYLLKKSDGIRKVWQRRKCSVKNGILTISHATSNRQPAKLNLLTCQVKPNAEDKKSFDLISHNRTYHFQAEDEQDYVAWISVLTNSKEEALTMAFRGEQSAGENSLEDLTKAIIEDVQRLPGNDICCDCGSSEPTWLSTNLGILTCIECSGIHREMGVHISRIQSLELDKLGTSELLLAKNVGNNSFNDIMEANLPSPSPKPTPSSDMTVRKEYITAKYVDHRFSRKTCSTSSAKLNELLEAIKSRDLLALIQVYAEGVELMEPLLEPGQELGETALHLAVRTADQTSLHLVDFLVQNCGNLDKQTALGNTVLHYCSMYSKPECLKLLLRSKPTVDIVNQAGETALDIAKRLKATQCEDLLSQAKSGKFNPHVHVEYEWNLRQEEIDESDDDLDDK
Efflux pump mplx: antifungal efflux pump inhibition, Nile Red retention | S. cerevisiae Candida pump triplex | inhibition, % at 10 µM | hit rate 0.44% among 330,000;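 active = plate passing quality check with inhibition over a set limit, or well fluorescence over plate mean plus 4 SD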;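 note: Nile Red retained in pooled yeast measured as flow cytometry median fluorescence; 0% = buffer negative control and 100% = Enniatin B positive control; higher means more Nile Red kept so more efflux inhibition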
FGF22 binding: binders of recombinant human FGF22 by thermal shift | Q9HCT0 | SYPRO orange fluorescence; percent of sucrose octasulfate shift, DMSO zero | activity (Tm shift, normalised), % at 9.99 µM | hit rate 1.5% among 340,000 | AID 651658;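 active = mean Tm shift, scaled 0 neutral to 100 positive control, at about 1.3% or above, every replicate too, limit read from the data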
Rtt109 HAT inh: blocks Candida albicans Rtt109/Vps75 acetyltransferase activity | purified Rtt109/Vps75, ThioGlo CoA-SH fluorescence, 4 h | AID 540336 | inhibition, % at 34.9 µM | hit rate 0.16% among 330,000 | Q5AAJ8;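 active = inhibition of at least 50% in every replicate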
ARFGAP1 inh: rat ARFGAP1 inhibition; inhibition, % at 16.5 µM; hit rate 0.26% among 360,000; Q62848; Arfgap1-stimulated ARF1 GTP hydrolysis, GDP FP detection;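 active = inhibition above a per-plate limit, mean inhibition of low control wells plus 3 SD, cut at about 25% in these data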;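 note: 0% = DMSO wells with enzyme and 100% = wells lacking Arfgap1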
Target sequence (Q62848 1-136 limits assumed): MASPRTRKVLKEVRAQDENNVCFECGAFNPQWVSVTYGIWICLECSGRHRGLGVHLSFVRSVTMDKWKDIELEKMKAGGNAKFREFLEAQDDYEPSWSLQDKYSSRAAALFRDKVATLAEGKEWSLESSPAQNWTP
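System: truncated rat Arfgap1 GAP domain / Medium: HEPES-based buffer, pH 7.5 / Also added: N-terminally truncated human ARF1-GTP substrate / Incubation: enzyme reaction 120 min at 25 °C after 20 min preincubation / Measured by: FP of antibody-bound GDP Alexa 633 tracer, ex 620/em 688 nm / Replicates: singlicate, each compound tested once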
* marks the source's active call; other numbers are inactive results. The list is not random: actives were taken first. Their share in the collection is about 1.9%.

Results for CCOCC(=O)Nc1ccccc1C(=O)N1CCOCC1 ?
ASAP1 inh: -6; Efflux pump mplx: 0; FGF22 binding: 44*; Rtt109 HAT inh: 10; ARFGAP1 inh: -16

How did O=C(Nc1ccc(Cl)cn1)Nc1ccc(Cl)cn1 do in these assays?
ASAP1 inh: 5; Efflux pump mplx: 0; FGF22 binding: 1; ARFGAP1 inh: -2

What do the screens show for `O=C(COC(=O)Cc1ccc(Br)cc1)NC1CCCC1`?
ASAP1 inh: 6; Efflux pump mplx: 0; FGF22 binding: 43*; Rtt109 HAT inh: -1; ARFGAP1 inh: 9

What do the screens show for `CCC1Nc2ncnc(N3CCN(c4ccccc4)CC3)c2N(Cc2ccc(C)cc2)C1=O` (configuration not stated)?
ASAP1 inh: -7; Efflux pump mplx: 0; FGF22 binding: 0; Rtt109 HAT inh: 7; ARFGAP1 inh: 13

How did CC(=O)c1cc(-c2ccccc2)n(CCC(=O)NC2CCCC2)c1C do in these assays?
ASAP1 inh: 8; Efflux pump mplx: 0; FGF22 binding: 44*; ARFGAP1 inh: 0

Results for COCCNC(=O)[C@@]1(C)C=C[C@@H](Cc2ccccc2)N1C(=O)c1ccccc1 ?
ASAP1 inh: 0; Efflux pump mplx: 0; FGF22 binding: 0; Rtt109 HAT inh: 5; ARFGAP1 inh: -3

Results for O=C1CSC(=S)N1/N=C/c1cc(Br)c(O)c(Br)c1 ?
Efflux pump mplx: 7.5*; Rtt109 HAT inh: 11

How did COc1ccc(N(C)S(=O)(=O)c2ccc(C)cc2)c([N+](=O)[O-])c1 do in these assays?
ASAP1 inh: 15; Efflux pump mplx: 0; FGF22 binding: 0; Rtt109 HAT inh: 8; ARFGAP1 inh: 8

How did O=C(NCCCN1CCOCC1)c1ccc(NC(=O)C2COc3ccccc3O2)cc1 (configuration not stated) do in these assays?
ASAP1 inh: 4; Efflux pump mplx: 0; FGF22 binding: 0; Rtt109 HAT inh: 4; ARFGAP1 inh: -2

What do the screens show for `CCOC(=O)CSc1ncnc2c(C(=O)OCC)c3n(c12)CCC3`?
ASAP1 inh: -13; Efflux pump mplx: 0; FGF22 binding: 43*; Rtt109 HAT inh: 0; ARFGAP1 inh: -14

What do the screens show for `Cc1ccc(NC(=O)COC(=O)c2ccc(F)cc2Cl)c(Br)c1`?
ASAP1 inh: -5; Efflux pump mplx: 0; FGF22 binding: 0; Rtt109 HAT inh: 0; ARFGAP1 inh: -8

Results for O=C1/C(=C\c2cc(Br)cc(Br)c2O)SC(=S)N1Cc1ccccc1 ?
Efflux pump mplx: 1.5*; Rtt109 HAT inh: 7

What do the screens show for `CNC(=O)C[C@@H]1CC[C@@H]2[C@@H](COc3ccc(NC(=O)c4ccccc4OC)cc3C(=O)N2C)O1`?
FGF22 binding: 1

What do the screens show for `COc1cc(OC)cc(C(=O)/C=C2\Sc3ccccc3N2C)c1`?
ASAP1 inh: -5; Efflux pump mplx: 0; FGF22 binding: 0; Rtt109 HAT inh: -1; ARFGAP1 inh: 6

Results for N#C/C(=C\c1c(Cl)cccc1Cl)c1nn(-c2ccccc2)c(-n2cccc2)c1C#N ?
ASAP1 inh: 4; Efflux pump mplx: 0; FGF22 binding: 0; Rtt109 HAT inh: 56*; ARFGAP1 inh: -3

Results for COc1ccc(S(=O)(=O)Nc2cccc3c2O[C@@H](CN(C)CC2CC2)[C@@H](C)CN([C@H](C)CO)C3=O)cc1 ?
FGF22 binding: 0

Results for Cc1ccccc1OCC(=O)OCC(=O)NC1CCCC(C)C1C (configuration not stated) ?
ASAP1 inh: -5; ARFGAP1 inh: 2

How did CCCOc1ccc(C(=O)NNC(=O)CCNC(=O)c2ccccc2Cl)cc1OC do in these assays?
ASAP1 inh: -1; Efflux pump mplx: 0; FGF22 binding: 0; Rtt109 HAT inh: 0; ARFGAP1 inh: 12

Results for COC(=O)c1cccc(N2C(=O)C(Cl)=C(N3CCOCC3)C2=O)c1 ?
ASAP1 inh: -7; Efflux pump mplx: 0; Rtt109 HAT inh: 115*; ARFGAP1 inh: -6

How did Oc1ccc(Cl)cc1C=Nc1ccccc1Br do in these assays?
ASAP1 inh: 3; Efflux pump mplx: 0; Rtt109 HAT inh: -6; ARFGAP1 inh: 9

Results for C[C@@H]1CN([C@H](C)CO)C(=O)c2cc(-c3cccc(C#N)c3)cnc2O[C@@H]1CN(C)Cc1ccc(F)cc1 ?
FGF22 binding: 0

Results for CCC(=O)N1CCN(c2ccc(NC(=O)c3ccc4c(c3)OCCO4)cc2)CC1 ?
ASAP1 inh: 1; Efflux pump mplx: 0; FGF22 binding: 0; Rtt109 HAT inh: 3; ARFGAP1 inh: -3

What do the screens show for `CC(C)NC(=O)N(C)C[C@H]1Oc2cc(-c3ccccc3F)ccc2S(=O)(=O)N([C@@H](C)CO)C[C@@H]1C`?
FGF22 binding: 0

How did Cc1cccc(N2C(S)=C(C#N)C(=O)NC2c2cccs2)c1 (configuration not stated) do in these assays?
ASAP1 inh: 11; Efflux pump mplx: 0; Rtt109 HAT inh: 121*; ARFGAP1 inh: -8

How did Cc1cc(C(=O)N/N=C/c2ccc(C)o2)c2ccccc2n1 do in these assays?
ASAP1 inh: -4; Efflux pump mplx: 1; Rtt109 HAT inh: 1; ARFGAP1 inh: 5

Results for CCOC(=O)c1ccc(N=C2C(=S)N(c3ccc(C(=O)OCC)cc3)C(=N)N2/N=C/c2ccccc2)cc1 ?
ASAP1 inh: 11; Efflux pump mplx: 0; Rtt109 HAT inh: 64*; ARFGAP1 inh: 4

What do the screens show for `Cc1cccc(S(=O)(=O)N2CCCCN3[C@H](CO)[C@@H](c4ccc(C#C[C@H](C)O)cc4)[C@@H]3C2)c1`?
FGF22 binding: 0

How did CC(=O)O/N=C/c1c(Cl)n(C)c2ccccc12 do in these assays?
ASAP1 inh: -13; Efflux pump mplx: 0; FGF22 binding: 44*; Rtt109 HAT inh: 5; ARFGAP1 inh: 1

Results for Cc1cc(C)c2c(=O)[nH]c(SCC(=O)c3ccc(C)c(C)c3)nc2n1 ?
ASAP1 inh: 4; Efflux pump mplx: 0; FGF22 binding: 44*; Rtt109 HAT inh: 6; ARFGAP1 inh: -3

How did O=C(Nc1ccccc1)C1CCCN(C(=O)c2ccc(Cl)cc2)C1 (configuration not stated) do in these assays?
ASAP1 inh: 5; Efflux pump mplx: 0; FGF22 binding: 43*; ARFGAP1 inh: -3

What do the screens show for `CN(c1cccc(NC(=O)CN(c2cccc(F)c2)S(C)(=O)=O)c1)S(C)(=O)=O`?
ASAP1 inh: 5; Efflux pump mplx: 0; FGF22 binding: 43*; Rtt109 HAT inh: -5; ARFGAP1 inh: 9

How did c1ccc2ccccc2c1 do in these assays?
ASAP1 inh: -9; Efflux pump mplx: 0; FGF22 binding: 0; Rtt109 HAT inh: -12; ARFGAP1 inh: 1
